Measured values as given in ChEMBL document CHEMBL4513216, “Probing the Open Global Health Chemical Diversity Library for Multistage-Active Starting Points for Next-Generation Antimalarials” (ACS Infect Dis, 2020).

Assay: Toxicity liver stage against HepG2, at 10uM
Format: cell-based
Design: test concentration 10 uM, cell line HepG2-A16-CD81EGFP
Settings: human, HepG2-A16-CD81EGFP cells; read-out: INHIBITION
Summary of the method: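 Uninfected HepG2-A16-CD81EGFP cells, 3 × 10^3 per well, 1536-well, plated on prespotted compound at 10 μM final, parasite-free screening media added to match infected plates; puromycin 10 μM positive, DMSO 0.5% negative; run in parallel with 48 h PbLuc assay at 37 °C, 5% CO2; viability by CellTiter-Glo luminescence, normalized to controls.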

| SMILES | cytotoxicity at 10 µM |
| --- | --- |
| Cc1ccc(N2CCC3(CC2)CC(OCC(C)C)C3)nn1 | -121% |
| Cc1cc2c(cc1C)C(NC1CC1)CCCO2 (stereo not given) | 4.57% |
| Cn1nnnc1SC1CCCN(c2cccc(F)c2)C1=O (stereo not given) | 3.85% |
| Cc1ccc(C2CSCCN2C(=O)c2ccoc2C)o1 (stereo not given) | 13.8% |
| Cc1ccc(C(=O)N2CCC3(CCC(=O)N(CCN(C)C)C3)CC2)nc1 | -1.62% |
| Cc1noc(C)c1-c1cccc(CC2CCN(C(=O)c3cc[nH]n3)C2)n1 (stereo not given) | 2.31% |
| CN(C)C(=O)Cn1c(C2CC2)c(CN2CCSCC2)c2cccnc21 | 4.06% |
| Cc1nn(C)cc1-c1cc(C(=O)N2CCc3ncc(Cl)cc3C2)on1 | -4.96% |
| CC(=O)c1cccc(NC(=O)NCCOCC2CC2)c1 | 5.11% |
| CCCc1cnc(C)nc1N1CCC(Cn2cc(C(C)O)nn2)CC1 (stereo not given) | 1.92% |
| Cc1cc(CC(=O)NC2CCCN(Cc3ccccc3)C2=O)n[nH]1 (stereo not given) | 3.5% |
| CCc1nc(C)c(C(C)N(C)CCc2ccccn2)s1 (stereo not given) | -6.51% |
| COc1cccc(C(=O)N2CCCCC2CNC(N)=O)c1 (stereo not given) | -7.03% |
| CN1C(=O)CCC12CCCN(C(=O)c1ccoc1)C2 (stereo not given) | 2.65% |
| CN(Cc1cnccn1)S(=O)(=O)c1ccc(C(F)(F)F)nc1 | -9.77% |
| CCc1cc(=O)[nH]c(-c2ccc(NCCC(C)O)nc2)n1 (stereo not given) | -127% |
| CCSc1ccc(C(C)NC(=O)CCS(C)(=O)=O)cc1 (stereo not given) | 2.18% |
| CN(Cc1ccc(CCC(C)(C)O)cc1)CC1(CO)CC1 | -4.32% |
| COc1ncccc1CNCc1c(C(C)C)nn(C)c1N(C)C | -5.91% |
| CCc1nc2n(n1)CC(NCCC(=O)Nc1cc(C)on1)CC2 (stereo not given) | -10% |
| CCn1nc(CC(C)C)cc1C(=O)NCCCN1CCOCC1 | 1.6% |
| CC(C)(NC(=O)C1CCN(C2CCCCC2)CC1)c1nnc(N)s1 | 6.17% |

| SMILES | cytotoxicity at 10 µM |
| --- | --- |
| COCC(=O)NC(C)Cc1cccc(Br)c1 (stereo not given) | -8.21% |
| Cc1occc1C(=O)NC1CCN(C(=O)Nc2cccnc2)CC1 | 8.98% |
| CSc1cc2c(cc1NC(=O)NCC(=O)N(C)C)OCCO2 | -5.87% |
| CCOc1ccc(C(=O)Nc2c(C)nc3scc(C)n3c2=O)cc1 | -5.58% |
| COC(=O)CNCC1(O)CCCN(Cc2cccc(F)c2F)C1=O (stereo not given) | -6.87% |
| CCC(SC)C(=O)N1CCC(n2ccnn2)CC1 (stereo not given) | -41.5% |
| CCc1nc2n(n1)CC(NCc1nnc(C(C)C)o1)CC2 (stereo not given) | -15.7% |
| O=C(NCCc1nncn1C1CC1)C1SCCc2sccc21 (stereo not given) | -1.6% |
| CCOc1ncccc1C(=O)N1CCN(C)C2(CCN(C)CC2)C1 | -0.351% |
| CCc1nnc(CN(CC)C(=O)C2CC(=O)N(Cc3cccnc3)C2)o1 (stereo not given) | 2.3% |
| O=C1[C@H]2CN(Cc3ccoc3)C[C@H]2CN1CCN1CCCC1 | 1.05% |
| O=C(NCc1nnc2n1CCC2)c1cn(-c2cccc(Br)c2)nn1 | -4.3% |
| CCc1nc(CN2CCN(C(=O)c3csc(C(C)C)n3)CC2)no1 | 11.3% |
| Cc1noc(CN(Cc2ccc3c(c2)OCO3)Cc2ccc(C)o2)n1 | -0.194% |
| CN1CCCCC12CCN(c1nncs1)C2 (stereo not given) | 7.1% |
| CC(=O)NCc1ccc(C(=O)N2CCCC2c2c(C)nn(C)c2C)o1 (stereo not given) | -11.3% |
| O=C(N[C@@H]1CC[C@@H](N2CCCC2)[C@@H]1O)c1cc2cccc(F)c2[nH]1 | 2.91% |
| O=C(Cn1ccc(=O)cc1)N1C[C@@H]2CC[C@H]1CN(c1ncccn1)C2 | 4.52% |
| CNc1cc(C2CCCN2C(=O)c2ccc3oc(=O)n(C)c3c2)ccn1 (stereo not given) | 1.68% |
| C[C@@H](O)CNC(=O)c1nc(CC(=O)Nc2ccccc2)no1 | 7.49% |
| O=C(NCc1cc[nH]n1)N(CCCO)C1CCc2ccccc21 (stereo not given) | -3.27% |
| O=C(NCC1CCS(=O)(=O)C1)c1ccc(NC(=O)c2ccco2)cc1 (stereo not given) | 3.25% |

| SMILES | cytotoxicity at 10 µM |
| --- | --- |
| Cc1ccc2c(n1)N(CC1CC1)CCN(Cc1ccco1)C2 | 2.75% |
| CCOC(=O)CSc1ccc(-c2nc(C)no2)cn1 | -15.2% |
| CCOc1ccccc1OC1CCN(C(=O)c2ccc(=O)[nH]n2)CC1 | -8.7% |
| CCc1csc(C2CCCN(C(=O)C3=NN(CC)C(=O)CC3)C2)n1 (stereo not given) | -6.26% |
| CCn1ncnc1C(C)NC(=O)Cc1cc2c(cc1Cl)OCCO2 (stereo not given) | -6.38% |
| CNC(=O)[C@@H]1CN(C(=O)C(C)C)C[C@H]1c1ccnc(N2CCCC2)n1 | 0.791% |
| CC(C)CN1C(=O)c2ccc(C(=O)NCCc3c[nH]cn3)cc2C1=O | 9.66% |
| O=C(COC[C@@]12CCC[C@@H]1CN(C1CCCC1)C2)N1CCCC1 | -112% |
| CC(C)(C)C(=O)NCCc1cc(N2CCOCC2)nc(NC2CC2)n1 | 6.68% |
| CNC(=O)C1CCN(c2nc3nc[nH]c(=O)c3s2)CC1 | -13.5% |
| O=S1(=O)C[C@@H]2[C@H](C1)N(Cc1cc(Cl)cc(Cl)c1)CCN2CC1CC1 | 27.6% |
| Cc1nn(C)c(C)c1C1CCCN1C(=O)c1cnc2n[nH]c(C)c2c1 (stereo not given) | -8.38% |
| CN(C(=O)c1ccc(Cl)c(S(C)(=O)=O)c1)c1ccccc1 | -1.47% |
| CC(C)COCC(NC(=O)c1ccccn1)c1ccco1 (stereo not given) | -7.52% |
| CCc1nc(CN2CCOC(Cn3nc(C)nc3C)C2)no1 (stereo not given) | -5.38% |
| Cc1nc(CCNc2nc(N(C)C)nc3c2CCCC3)cc(=O)[nH]1 | 6.86% |
| Cc1nccn1CCCn1cncc1-c1ccc2c(c1)CCC(C)N2C (stereo not given) | -4.98% |
| CC(C)(CNC(=O)COc1cccc(F)c1)C(N)=O | -4.89% |
| CN1CCN(C(=O)[C@H]2CC[C@@H]3[C@@H](CCN3Cc3nccs3)O2)CC1 | 5.41% |
| CS(=O)(=O)N1CCC(Oc2ccc(C(=O)NC3CCOC3)cc2Cl)CC1 (stereo not given) | -4.88% |
| Cc1ccc(-c2cc(C(=O)O)sn2)cc1 | 2.2% |
| Cn1ncc2c(NC3CCC(N)CC3)nc(C(C)(C)C)nc21 (stereo not given) | 8% |

| SMILES | cytotoxicity at 10 µM |
| --- | --- |
| COc1c(C2CCCN2C(=O)Cc2c(C)noc2C)c(C)nn1C (stereo not given) | -12.9% |
| CCc1nc(N)nc(NCCC(=O)N2CCCC2)c1C | -42.5% |
| CN(C)C(=O)CN1CCCC(Cc2ccc(N3CCCC3)nn2)C1 (stereo not given) | 3.77% |
| CC(CC(=O)NS(C)(=O)=O)C1CCCCC1 (stereo not given) | -13.5% |
| CCCC1(CNCc2ncc[nH]2)CCC1 | 2.24% |
| Cn1cc(CN2CCC(F)(F)C3(CCN(c4cnccn4)C3)C2)cn1 (stereo not given) | -9.93% |
| O=C(N1CCOCC1)N1C[C@H]2CN(Cc3nccs3)C[C@H]2C1 | -80.8% |
| Cc1c(NCC(C)(C)C)cccc1C(=O)NCc1ncnn1C | -3.53% |
| O=C1NCc2ccccc2CC12CCCN(CCCc1ccccc1)C2 (stereo not given) | 10.3% |
| COCC1CCN(S(=O)(=O)N2C[C@H](c3ccccc3)[C@@H](N)C2)CC1 | 1.12% |
| O=C1NCCN1C1CCCN(Cc2coc(-c3ccc(F)cc3)n2)C1 (stereo not given) | 8.63% |
| CC(NC(=O)NCCCn1ccnc1)c1ccc2c(c1)OCCCO2 (stereo not given) | -15.1% |
| O=C(N1CCCC1)N1CCC[C@]2(C[C@@H](OCc3ccncc3)CO2)C1 | 7.19% |
| c1cnc(N2C[C@H]3CC[C@@H](C2)N(Cc2ccsc2)C3)nc1 | 1.2% |
| CC(C)c1cc(=O)[nH]c(-c2ccccc2CN2CCC(C)(C)C2)n1 | -42% |
| Cc1nc(C)n(CC2CCCN2CCCOc2ccc(C#N)cc2)n1 (stereo not given) | -8.33% |
| Cc1nnn2c1COC(CNCc1nccs1)C2 (stereo not given) | 1.71% |
| CS(=O)(=O)NC[C@H]1Cn2c(-c3ccc(F)cc3)cnc2CO1 | -7.47% |
| Cc1cnc(C(=O)N2CCN(C(=O)CC(C)C)[C@@H]3CS(=O)(=O)C[C@@H]32)cn1 | -3.06% |
| O=C(CS(=O)(=O)Cc1ccc(F)cc1)NC1CCCCNC1=O (stereo not given) | -0.252% |
| CNC(=O)N1CCC2(CC1)CN(C)Cc1cc(F)ccc12 | 4.16% |
| O=C(O)c1cc2c(nc1-c1ccncc1)CCN(C1CCOC1)CC2 (stereo not given) | 9.34% |

| SMILES | cytotoxicity at 10 µM |
| --- | --- |
| Cc1nc(CNc2ccccc2CCC(F)(F)F)cs1 | -8.47% |
| Cc1ccc(CN2CC[C@@H]3CN(S(C)(=O)=O)CCO[C@@H]3C2)o1 | 8.76% |
| CC(C)=CCC1(C(=O)O)CCCN(c2ccnc(N)n2)C1 (stereo not given) | -13.7% |
| CCOC(=O)[C@H]1[C@@H](O)C(=O)N(C)C12CCN(S(=O)(=O)CC)CC2 | -6.06% |
| Cc1cc(C[C@@H]2COC[C@H]2NCc2ccc(Cl)c(Cl)c2)on1 | -5.44% |
| O=C(O)c1ccc(F)c(S(=O)(=O)N2CCOc3ccccc32)c1 | -4.28% |
| NC(=O)COc1ccc(CNCc2ccc(F)cc2)cc1 | -2.05% |
| CN(C)C(=O)CCNC(=O)c1cnc(-c2ccccc2)nc1 | 4.87% |
| CC(C)N1CCc2c(c(COc3cccnc3)nn2CC2CC2)C1 | 6.49% |
| O=C(Cc1cccc(F)c1)NC1CCCc2cn[nH]c21 (stereo not given) | 16.5% |
| Cc1nc(CNC(=O)c2oc3ccccc3c2CN(C)C)oc1C | 9.46% |
| O=C(c1ccc(-c2cccc3c2CCNC3)o1)N1CCCCC1 | 3.67% |
| CCOCC(=O)NCCc1nc(C2CC2)cc(C(F)(F)F)n1 | 1.01% |
| COc1cccc(CNc2cccnc2-n2cccn2)c1OC | 1% |
| CN(C)CCN1CCCC12CCN(C(=O)c1cccn1C)CC2 | -2.03% |
| Cc1ncsc1C(=O)N1CCc2nnc(C3CCCCN3C)n2CC1 (stereo not given) | 3.3% |
| CN1CCCN(c2nccc(-c3c[nH]c4ccc(Br)cc34)n2)CC1 | -9.99% |
| COc1ccc(C(O)CNC(=O)NCc2c(C)cc(C)[nH]c2=O)cc1 (stereo not given) | -2.99% |
| O=C(c1ccc2c(c1)CCCC2)N1CCN(c2cnccn2)CC1 | -1.95% |
| COCC1(CNC(=O)Nc2cc(F)ccc2OC)CCCC1 | 5.17% |
| COC(=O)C(C)NC(=O)CSCc1nc(O)c2cc(C(C)C)sc2n1 (stereo not given) | 10.2% |
| CCN(C(=O)c1nc2c(s1)CCCN2c1ccc(C)nn1)C(C)C | 3.86% |
